pIC50: −log10 of the molar value.
Columns and labels:
[1] = Toxicity in SCID mouse xenografted with MDA-MB-231 cells assessed as change in body weight at 20 mg/kg, po qd for 15 days and measured every 3 days; format: organism-based; conditions: in vivo, 360 h, dose 20 mg/kg/day, time 15 day
MDA-MB-231 [2] = assay: Antitumor activity against human MDA-MB-231 cells xenografted in SCID mouse assessed as tumor growth inhibition at 40 mg/kg, po qd for 15 days and measured every 3 days; format: functional; conditions: MDA-MB-231, po, 360 h, time 15 day
Method in brief: (§1)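 SCID mice (5−6 weeks) injected subcutaneously with 100 μL of cells at 5 × 10^7/mL. At 150−200 mm3 mice randomized, 6 per group. Oral compounds given in water with 25% PEG400 plus 5% DMSO; paclitaxel given 10 mg/kg/week iv. Tumor volume a×b²/2 and body weight measured every 3 days. Inhibition rate (c−d)/c×100% against vehicle control.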

[3] = Toxicity in SCID mouse xenografted with MDA-MB-231 cells assessed as change in body weight at 40 mg/kg, po qd for 15 days and measured every 3 days; format: organism-based; conditions: in vivo, 360 h, dose 40 mg/kg/day, time 15 day
[4] = Toxicity in SCID mouse xenografted with MDA-MB-231 cells assessed as animal death at 40 mg/kg, po qd for 15 days; format: organism-based; conditions: in vivo, dose 40 mg/kg/day, time 15 day, read-out: Activity
MDA-MB-231 [5] = assay: Antitumor activity against human MDA-MB-231 cells xenografted in SCID mouse assessed as tumor growth inhibition at 20 mg/kg, po qd for 15 days and measured every 3 days; conditions: MDA-MB-231, po, 360 h, read-out: INH
[6] = Toxicity in SCID mouse xenografted with MDA-MB-231 cells assessed as animal death at 20 mg/kg, po qd for 15 days; format: organism-based; conditions: in vivo, dose 20 mg/kg/day, time 15 day, read-out: Activity
[7] = Half-life in Sprague-Dawley rat at 10 mg/kg, po administered via gavage by LC-MS analysis; format: ADME, organism-based; conditions: in vivo
[8] = AUC (0 to t) in Sprague-Dawley rat at 10 mg/kg, po administered via gavage by LC-MS analysis; format: ADME, organism-based; design: dose 10 mg/kg; conditions: in vivo
[9] = AUC (0 to infinity) in Sprague-Dawley rat at 10 mg/kg, po administered via gavage by LC-MS analysis; format: ADME, organism-based; design: time infinity, route oral, dose 10 mg/kg; conditions: in vivo
[10] = Tmax in Sprague-Dawley rat at 10 mg/kg, po administered via gavage by LC-MS analysis; format: ADME, organism-based; conditions: in vivo
[11] = Cmax in Sprague-Dawley rat at 10 mg/kg, po administered via gavage by LC-MS analysis; format: ADME, organism-based; design: route oral, dose 10 mg/kg; conditions: in vivo
MDA-MB-231 [12] = assay: Antiproliferative activity against human MDA-MB-231 cells assessed as reduction in cell viability incubated for 72 hrs by MTT assay; format: functional, cell-based; conditions: MDA-MB-231, 72 h
Method in brief: (§2)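 MTT viability assay. ATCC cell lines were grown in designated medium with 10% FBS at 37 °C, 5% CO2. Cells seeded at 1500−30000 per well and incubated 24 h, then exposed to compound (0−10 μg/mL) for 72 h. MTT added for 2−4 h. Formazan dissolved in DMSO (adherent) or acidified SDS overnight (suspension), absorbance read at 570 nm. Triplicates; IC50 calculated.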

MDA-MB-435 = assay: Antiproliferative activity against human MDA-MB-435 cells assessed as reduction in cell viability incubated for 72 hrs by MTT assay; format: functional, cell-based; conditions: MDA-MB-435, 72 h; method in brief: as §2
HepG2 = assay: Antiproliferative activity against human HepG2 cells assessed as reduction in cell viability incubated for 72 hrs by MTT assay; format: ADME, cell-based; conditions: HepG2, 72 h
[13] = target: Voltage-gated inwardly rectifying potassium channel KCNH2 (Homo sapiens, UniProt Q12809); assay: Inhibition of human ERG expressed in CHO cells at -80 mV holding potential by automated Qpatch electrophysiological assay
Chain of Voltage-gated inwardly rectifying potassium channel KCNH2 (Q12809 whole entry): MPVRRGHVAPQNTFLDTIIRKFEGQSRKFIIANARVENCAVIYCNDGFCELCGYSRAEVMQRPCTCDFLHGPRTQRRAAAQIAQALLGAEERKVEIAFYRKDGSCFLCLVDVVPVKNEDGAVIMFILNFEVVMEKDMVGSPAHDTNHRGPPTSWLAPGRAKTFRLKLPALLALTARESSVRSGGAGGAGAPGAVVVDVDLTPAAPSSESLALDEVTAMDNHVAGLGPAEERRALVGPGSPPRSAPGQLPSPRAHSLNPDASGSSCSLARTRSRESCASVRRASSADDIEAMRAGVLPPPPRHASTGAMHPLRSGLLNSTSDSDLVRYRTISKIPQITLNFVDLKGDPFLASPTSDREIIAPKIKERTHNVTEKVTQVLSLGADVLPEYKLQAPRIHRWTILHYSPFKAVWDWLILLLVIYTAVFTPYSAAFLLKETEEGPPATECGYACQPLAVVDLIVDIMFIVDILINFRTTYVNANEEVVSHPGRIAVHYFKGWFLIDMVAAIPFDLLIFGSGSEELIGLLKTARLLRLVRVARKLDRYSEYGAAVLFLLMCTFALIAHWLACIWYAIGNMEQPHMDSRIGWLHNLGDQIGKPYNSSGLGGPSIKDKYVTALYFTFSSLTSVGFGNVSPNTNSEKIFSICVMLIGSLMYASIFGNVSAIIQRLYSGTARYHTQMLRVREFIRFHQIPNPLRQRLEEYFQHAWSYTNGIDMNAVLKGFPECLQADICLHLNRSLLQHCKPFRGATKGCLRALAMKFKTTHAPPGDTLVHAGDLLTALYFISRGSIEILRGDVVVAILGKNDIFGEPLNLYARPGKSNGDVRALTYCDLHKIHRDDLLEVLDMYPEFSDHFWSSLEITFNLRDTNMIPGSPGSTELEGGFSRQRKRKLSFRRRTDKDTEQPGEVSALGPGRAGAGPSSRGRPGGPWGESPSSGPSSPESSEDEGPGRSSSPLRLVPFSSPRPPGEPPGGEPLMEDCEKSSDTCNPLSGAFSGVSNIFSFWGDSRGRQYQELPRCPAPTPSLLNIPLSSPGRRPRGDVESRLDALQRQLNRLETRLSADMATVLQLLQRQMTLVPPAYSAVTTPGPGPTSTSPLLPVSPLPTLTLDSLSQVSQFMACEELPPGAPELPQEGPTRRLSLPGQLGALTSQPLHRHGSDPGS

MDA-MB-231 [14] = assay: Antitumor activity against human MDA-MB-231 cells xenografted in SCID mouse assessed as tumor growth inhibition at 40 mg/kg, po qd for 21 days and measured every 3 days; format: functional; conditions: MDA-MB-231, po, 504 h, time 21 day; method in brief: as §1
[15] = Toxicity in SCID mouse xenografted with MDA-MB-231 cells assessed as change in body weight at 40 mg/kg, po qd for 21 days and measured every 3 days; format: organism-based; conditions: in vivo, 504 h, dose 40 mg/kg/day, time 21 day
Method in brief: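 Exponential-phase cells washed and injected subcutaneously (5 × 10^6 cells in 100 μL) into 5–6-week SCID mice. At 150–200 mm3, mice randomised to groups of 6. Oral dosing daily in water with 25% PEG400 and 5% DMSO; paclitaxel 10 mg/kg weekly by tail vein. Body weight measured every 3 days and side effects checked daily.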

[16] = Toxicity in SCID mouse xenografted with MDA-MB-231 cells assessed as animal death at 40 mg/kg, po qd for 21 days; format: organism-based; conditions: in vivo, dose 40 mg/kg/day, time 21 day, read-out: Activity
Method in brief: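 SCID mice aged 5–6 weeks were injected subcutaneously with 100 μL of MDA-MB-231 cells resuspended at 5 × 10^7 per mL. When tumours reached 150–200 mm3, mice were randomised into groups of 3 or 6. Dosing was oral and daily, in sterile water with 25% PEG400 plus 5% DMSO. Side effects were checked daily and body weight every 3 days.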

[17] = Acute toxicity in Sprague-Dawley rat assessed as histopathological changes in heart at 100 mg/kg, po administered as single dose measured after 24 hrs by H and E staining based light microscope analysis; format: organism-based; conditions: in vivo
Method in brief: (§3)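 Sprague-Dawley rats received a single oral dose of 100 mg/kg in sterile water with 25% (v/v) PEG400 plus 5% DMSO. Organs were examined by histology and immunohistochemistry for pathological changes. Behaviour and side effects were checked daily.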

[18] = Acute toxicity in Sprague-Dawley rat assessed as histopathological changes in liver at 100 mg/kg, po administered as single dose measured after 24 hrs by H and E staining based light microscope analysis; format: organism-based; conditions: in vivo; method in brief: as §3
[19] = Acute toxicity in Sprague-Dawley rat assessed as histopathological changes in spleen at 100 mg/kg, po administered as single dose measured after 24 hrs by H and E staining based light microscope analysis; format: organism-based; conditions: in vivo; method in brief: as §3
[20] = Acute toxicity in Sprague-Dawley rat assessed as histopathological changes in lungs at 100 mg/kg, po administered as single dose measured after 24 hrs by H and E staining based light microscope analysis; format: organism-based; conditions: in vivo; method in brief: as §3
[21] = Acute toxicity in Sprague-Dawley rat assessed as histopathological changes in kidney at 100 mg/kg, po administered as single dose measured after 24 hrs by H and E staining based light microscope analysis; format: organism-based; conditions: in vivo; method in brief: as §3

Row | Structure (SMILES) | inhibition in vivo at 40 mg/kg/day (MDA-MB-231 [2]) [%] | Activity [3] [%] | mortality at 360 h [4] [%] | pIC50 (MDA-MB-231 [12]) | pIC50 (MDA-MB-435) | pIC50 (HepG2) | pIC50 [13] | inhibition in vivo at 40 mg/kg/day (MDA-MB-231 [14]) [%] | Activity [15] [%] | mortality at 504 h [16] [%] | further results
1 | Cc1ccc(NC(=O)c2cccc(C(F)(F)F)c2)cc1C#Cc1nn([C@H]2CC[C@H](O)CC2)c2ncnc(N)c12 | 89.1 | 3.1 | 0 |  |  |  |  |  |  |  | Activity [1]: 3.5%; inhibition in vivo at 20 mg/kg/day (MDA-MB-231 [5]): 79.6%; mortality at 360 h [6]: 0%; half-life [7]: 4.7 h; AUC(0-t) [8]: 960 ng·h/mL; AUC(0-inf) [9]: 976 ng·h/mL; Tmax [10]: 6 h; Cmax [11]: 128 ng/mL
2 | Cc1ccc(NC(=O)c2ccc(Cl)c(C(F)(F)F)c2)cc1C#Cc1nn(C[C@H](C)CO)c2ncnc(N)c12 |  |  |  | 7.77 | 6.49 | < 5.00 | < 4.52 |  |  |  | 
3 | Cc1ccc(NC(=O)c2cccc(C(F)(F)F)c2)cc1C#Cc1nn([C@H]2CC[C@@H](O)CC2)c2ncnc(N)c12 |  |  |  |  |  | 5.10 |  |  |  |  | Activity [1]: -2%; inhibition in vivo at 20 mg/kg/day (MDA-MB-231 [5]): 70.2%; mortality at 360 h [6]: 0%
4 | Cc1ccc(NC(=O)c2cccc(C(F)(F)F)c2)cc1C#Cc1nn(C2CCN(C)CC2)c2ncnc(N)c12 |  |  |  | 7.89 | 7.10 | < 5.00 | 6.22 | 90.7 | -3.1 | 0 | 
5 | Cc1ccc(NC(=O)c2cccc(C(F)(F)F)c2)cc1C#Cc1nn(C[C@@H](C)CO)c2ncnc(N)c12 | 78.1 | -3.2 | 0 | 7.77 | 8.00 | 5.02 | < 4.52 |  |  |  | 
6 | Cc1ccc(NC(=O)c2ccc(Cl)cc2)cc1C#Cc1nn(C2CCN(C)CC2)c2ncnc(N)c12 |  |  |  | 7.48 | 6.95 | 5.12 |  | 90.1 | -16 | 0 | 
7 | Cc1ccc(NC(=O)c2ccc(Cl)c(C(F)(F)F)c2)cc1C#Cc1nn(C2CCN(C)CC2)c2ncnc(N)c12 |  |  |  | 7.51 | 7.57 | < 5.00 |  | 70.5 | -6.7 | 0 | 
8 | Cc1ccc(C(=O)Nc2cccc(C(F)(F)F)c2)cc1C#Cc1nn(C2CCN(C)CC2)c2ncnc(N)c12 | 91.2 | -13.2 | 0 | 8.05 | 6.77 | 5.11 |  |  |  |  | 
9 | Cc1ccc(NC(=O)c2ccc(Cl)c(C(F)(F)F)c2)cc1C#Cc1nn([C@H]2CC[C@H](O)CC2)c2ncnc(N)c12 | 96.1 | -13.4 | 0 | 7.80 | 7.43 | < 5.00 | < 4.52 |  |  |  | 
10 | Cc1ccc(NC(=O)c2cnc(C(C)(C)C)s2)cc1C#Cc1nn(C2CCN(C)CC2)c2ncnc(N)c12 |  |  |  | 7.11 | 7.70 | < 5.00 |  | 87 | -5.3 | 0 | 
11 | COc1ccc(C(=O)Nc2ccc(C)c(C#Cc3nn(C4CCN(C)CC4)c4ncnc(N)c34)c2)cc1C(F)(F)F |  |  |  | 7.62 | 6.08 | 5.66 |  |  |  | 0 | 
12 | Cc1ccc(NC(=O)c2ccc(C)c(C(F)(F)F)c2)cc1C#Cc1nn(C2CCN(C)CC2)c2ncnc(N)c12 |  |  |  | 7.36 | 7.40 | < 5.00 |  | 69.8 | -4.5 | 0 | 
13 | CCn1nc(C#Cc2cc(C(=O)Nc3ccc(CN4CCN(C)CC4)c(C(F)(F)F)c3)ccc2C)c2c(N)ncnc21 |  |  |  |  |  |  |  |  |  |  | Activity [17]: Toxic; Activity [18]: Toxic; Activity [19]: Toxic; Activity [20]: Toxic; Activity [21]: Toxic
14 | Cc1ccc(NC(=O)c2cccc(C(F)(F)F)c2)cc1C#Cc1nn(C[C@H](C)CO)c2ncnc(N)c12 | 77.3 | -8.2 | 0 | 8.00 | 8.00 | < 5.00 | < 4.52 |  |  |  | 
15 | Cc1ccc(NC(=O)c2ccc(C)c(C(F)(F)F)c2)cc1C#Cc1nn(C[C@H](C)CO)c2ncnc(N)c12 | 97.1 | -11.3 | 0 | 7.37 | 7.21 | < 5.00 | < 4.52 |  |  |  | 

From ChEMBL document CHEMBL4765233, “From Lead to Drug Candidate: Optimization of 3-(Phenylethynyl)-1H-pyrazolo[3,4-d]pyrimidin-4-amine Derivatives as Agents for the Treatment of Triple Negative Breast Cancer” (J Med Chem, 2016)
